Myeloid diff 2: compounds promoting myeloid differentiation | AID 624256 | actives 1% (n = 360,000) | calls only at 10 µM | ER-HoxA9 myeloid progenitors, lysozyme-GFP differentiation, flow cytometry;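 active means normalized GFP-positive differentiation at or above the plate's own cutoff, the solvent-only control mean plus 3 SD; inconclusive means no clear call, values can overlap the other calls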;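 further: cells exposed to compound for four days before flow analysis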
SENP1 inh: inhibitors of human SENP1 SUMO protease catalytic domain; Q9P0U3; recombinant SENP1 catalytic domain, CyPet-SUMO1-YPet FRET cleavage; inhibition, % at 10 µM; actives 0.21% (n = 360,000); AID 624204;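 active means inhibition at least 30% at 10 µM, raw YFP signal under a set limit, fluorescence ratio 0.5 to 1.5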;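 further: 0% = enzyme with DMSO and 100% = no enzyme wells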
Target sequence (Q9P0U3 419-644 limits assumed): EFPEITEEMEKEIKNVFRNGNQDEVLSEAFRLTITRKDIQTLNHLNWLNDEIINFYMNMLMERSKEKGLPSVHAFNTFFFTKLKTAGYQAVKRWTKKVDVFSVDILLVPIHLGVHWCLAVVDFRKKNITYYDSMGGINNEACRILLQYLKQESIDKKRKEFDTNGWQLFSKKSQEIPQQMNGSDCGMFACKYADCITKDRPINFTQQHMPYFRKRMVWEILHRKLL
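Compound: 10 µM single point, 0.5% DMSO; Test system: hSENP1 catalytic domain, recombinant; Timing: 50 min reaction at room temperature; Technique: FRET, CFP and YFP emission; Control set: no-enzyme wells low, DMSO-plus-enzyme wells high control.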
HNF4A DNA FP: change in binding of human HNF4 alpha to DNA; HNF4a-FITC DNA binding, fluorescence polarization, 1 h; activity change, % at 10 µM; actives 0.3% (n = 360,000); AID 1224865; in the data active means activity change above about 30%, passing the limit was not always enough
Cardio protect: protects H9c2 cardiomyocytes from peroxide injury; H2O2 injury protection, ATPLite, 2 h; protection from H2O2 cell death, % at 20 µM; actives 0.63% (n = 360,000); AID 588492;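 active means compounds giving at least 50% protection of heart cells from peroxide-induced death in the single-dose screen, raw or plate-pattern-corrected value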;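 further: 0% = DMSO wells with peroxide and 100% = DMSO wells without peroxide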
Pemphigus Ab inh: blocks pemphigus antibody binding to human desmoglein-3; P32926; DSG3-coupled beads, scFv-anti-DSG3-GFP binding, flow cytometry; stronger effect = lower value; binding (percent of control), % at 10 µM; actives 0.48% (n = 310,000); AID 588358;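 active means binding more than 3 SD below its plate's average and above zero; inconclusive means below that plate limit but binding exactly zero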;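 further: hits lower antibody fragment binding to DSG3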
Granule exo inh: blocks lytic granule exocytosis | TALL-104 LAMP-1 surface exposure, flow cytometry; cells stimulated with thapsigargin and PMA | inhibition, % at 10 µM | actives 0.66% (n = 360,000) | AID 651702;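 active means inhibition above about 55%, limit read from the data; inconclusive means no clear call, values can overlap the other calls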
* hit, by the source's call. Shown are actives, neighbours in structure and some others; about 3% of the full set was active somewhere.

Results for CCC(C)Sc1ccc([C@H]2N[C@@](CC(C)C)(C(=O)OC)[C@H]3C(=O)N(C)C(=O)[C@@H]23)cc1 (some centres undefined) ?
Myeloid diff 2: inactive; SENP1 inh: -1; HNF4A DNA FP: -2; Cardio protect: 1; Pemphigus Ab inh: 101; Granule exo inh: 2

What do the screens show for `CCCCCCCCN1C(=O)[C@H](CC(=O)NCCc2ccccc2OC)C[C@@]2(C(=O)OC)CCCCC=C12`?
Myeloid diff 2: inactive; SENP1 inh: -2; HNF4A DNA FP: 3; Granule exo inh: 8

How did C[C@H](CO)N1C[C@H](C)[C@@H](CN(C)C(=O)Cc2ccccc2)OCCCC[C@H](C)Oc2ccc(NC(=O)NC3CCCCC3)cc2C1=O do in these assays?
Myeloid diff 2: inactive; SENP1 inh: 0; HNF4A DNA FP: -6; Cardio protect: 9; Pemphigus Ab inh: 103; Granule exo inh: -3

What do the screens show for `O=C(CSc1ccc(F)cc1)Nc1cccc(S(=O)(=O)N2CCOCC2)c1`?
Myeloid diff 2: inactive; SENP1 inh: 0; HNF4A DNA FP: -4; Cardio protect: -5; Pemphigus Ab inh: 112; Granule exo inh: 2

Results for S=c1[nH]c(-c2ccc(Br)cc2)cn1CCc1ccccc1 ?
Myeloid diff 2: inactive; SENP1 inh: -1; HNF4A DNA FP: 3; Cardio protect: -3; Pemphigus Ab inh: 102; Granule exo inh: -2

Results for Cc1cccc(C)c1OCCn1nc(C(=O)O)c2ccccc2c1=O ?
Myeloid diff 2: inactive; SENP1 inh: 2; HNF4A DNA FP: 4; Cardio protect: 57*; Granule exo inh: -1

Results for Cc1nc([N+](=O)[O-])cn1CC(=O)c1ccccc1 ?
Myeloid diff 2: inactive; SENP1 inh: 3; HNF4A DNA FP: 1; Cardio protect: -5; Pemphigus Ab inh: 107; Granule exo inh: -2

How did CCN1CCN(c2ncnc3scc(-c4ccc(C)c(C)c4)c23)CC1 do in these assays?
Myeloid diff 2: inactive; SENP1 inh: -2; HNF4A DNA FP: 10; Cardio protect: 0; Pemphigus Ab inh: 101; Granule exo inh: 82*

Results for CCC(=O)c1cc2c(C)cc(=O)oc2c(C)c1O ?
Myeloid diff 2: inactive; SENP1 inh: -56; HNF4A DNA FP: -3; Cardio protect: 1; Pemphigus Ab inh: 51*; Granule exo inh: 6

What do the screens show for `CCc1ccccc1NC(=O)NC1CCCCC1`?
Myeloid diff 2: inactive; SENP1 inh: 3; HNF4A DNA FP: 0; Cardio protect: 10; Granule exo inh: 11

How did Cn1c(=O)oc2cc(S(=O)(=O)Nc3ccc(C(=O)O)cc3)ccc21 do in these assays?
Myeloid diff 2: inactive; SENP1 inh: 5; HNF4A DNA FP: -5; Cardio protect: 0; Pemphigus Ab inh: 98; Granule exo inh: 4

How did O=P(NC1CCCCC1)(c1ccccc1)c1ccccc1 do in these assays?
Myeloid diff 2: inactive; SENP1 inh: 1; HNF4A DNA FP: -4; Cardio protect: 4; Pemphigus Ab inh: 88; Granule exo inh: -4

How did COc1ccc(S(=O)(=O)N2CCN(c3ccccc3)CC2)cc1 do in these assays?
Myeloid diff 2: inactive; SENP1 inh: 2; HNF4A DNA FP: -3; Cardio protect: 2; Pemphigus Ab inh: 103; Granule exo inh: -3

Results for O=C(N/N=C/c1cn(-c2ccccc2)nc1-c1cccnc1)c1cccnc1 ?
Myeloid diff 2: inactive; SENP1 inh: -3; HNF4A DNA FP: -1; Cardio protect: 52*; Pemphigus Ab inh: 103; Granule exo inh: -15

What do the screens show for `C/C(=N/N=C(\C)c1ccccc1O)c1ccccc1O`?
Myeloid diff 2: inactive; SENP1 inh: 68; HNF4A DNA FP: 12; Cardio protect: -9; Pemphigus Ab inh: 90; Granule exo inh: -2

How did Cc1ccccc1NC(=O)Nc1c(C)n(C)n(-c2ccccc2)c1=O do in these assays?
Myeloid diff 2: inactive; SENP1 inh: 3; HNF4A DNA FP: 2; Cardio protect: 1; Granule exo inh: 0

Results for CSc1ccccc1NS(=O)(=O)c1cccc2nonc12 ?
Myeloid diff 2: inactive; SENP1 inh: 2; HNF4A DNA FP: 0; Cardio protect: 8; Pemphigus Ab inh: 108; Granule exo inh: 0

Results for Cc1cc(C)cc(-n2ncc3c2CCCC3NC(=O)CCN2CCCC2=O)c1 (centres undefined) ?
Myeloid diff 2: inactive; SENP1 inh: 0; HNF4A DNA FP: 0; Cardio protect: -3; Pemphigus Ab inh: 105; Granule exo inh: -1

Results for CCC1CN2CCc3cc(OC)c(OC)cc3C2CC1CC1c2cc(OC)c(OC)cc2CCN1C(=O)C(Cc1c[nH]c2ccccc12)NC(=O)OC(C)(C)C (centres undefined) ?
Myeloid diff 2: active; SENP1 inh: 34; HNF4A DNA FP: 1; Cardio protect: 9; Pemphigus Ab inh: 114; Granule exo inh: 0

What do the screens show for `C=CCN=c1scc(C)n1/N=C/c1ccc(O)c(O)c1`?
Myeloid diff 2: inactive; SENP1 inh: -19; HNF4A DNA FP: -7; Cardio protect: 65*; Pemphigus Ab inh: 104; Granule exo inh: 9

Results for CC(=O)n1cc(/C=N/NC(=O)c2sc(C)nc2C)c2ccccc21 ?
Myeloid diff 2: inactive; SENP1 inh: -4; HNF4A DNA FP: 1; Cardio protect: 56*; Granule exo inh: -3

What do the screens show for `CCOc1ccccc1N(CC(=O)Nc1ccc(OC)cc1OC)S(=O)(=O)c1ccccc1`?
Myeloid diff 2: inactive; SENP1 inh: 0; HNF4A DNA FP: 0; Cardio protect: -3; Pemphigus Ab inh: 111; Granule exo inh: 34

Results for Cn1nc(CC(=O)Nc2ccc(N3CCN(C(=O)OC(C)(C)C)CC3)cc2)c2ccccc2c1=O ?
Myeloid diff 2: inactive; SENP1 inh: -2; HNF4A DNA FP: 1; Cardio protect: -24; Pemphigus Ab inh: 86*; Granule exo inh: 2

How did Nc1c(Cl)cc(C2=NCCn3c2c2ccc([N+](=O)[O-])cc2[n+]3[O-])cc1Cl do in these assays?
Myeloid diff 2: inconclusive; SENP1 inh: 16; HNF4A DNA FP: 12; Cardio protect: 5; Pemphigus Ab inh: 103; Granule exo inh: 82*

What do the screens show for `CCCCCCc1cc2cc(-c3nnc(-c4ccccc4OC)o3)c(=O)oc2cc1O`?
Myeloid diff 2: active; SENP1 inh: -27; HNF4A DNA FP: 88; Cardio protect: -19; Pemphigus Ab inh: 105; Granule exo inh: 6

How did CCOC(=O)C1=C(C)N=C2SC(C)C(=O)N2C1c1cccc(F)c1 (centres undefined) do in these assays?
Myeloid diff 2: inactive; SENP1 inh: -1; HNF4A DNA FP: -3; Cardio protect: 22; Pemphigus Ab inh: 101; Granule exo inh: 1

Compound activity (PubChem BioAssay)
